Columns and labels:
O-acyltransferase = O-acyltransferase (Oryctolagus cuniculus, UniProt G1SFD9); test: In vitro inhibition of Acyl coenzyme A:cholesterol acyltransferase using intestinal microsomes isolated from cholesterol fed rabbits; parameters: species or system Intestine
Rattus norvegicus = species: Rattus norvegicus; test: Percent change in total cholesterol (TC) in cholic acid, cholesterol and peanut oil fed rats; assay type: functional
In short: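 Rats fed a diet of cholic acid (0.3%), cholesterol (1.5%) and peanut oil (5.5%) received each compound in the diet at 0.05% for one week. Plasma total cholesterol was measured and expressed as percent change from control. Significance versus control was tested.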

Sequence of O-acyltransferase (G1SFD9 1-524): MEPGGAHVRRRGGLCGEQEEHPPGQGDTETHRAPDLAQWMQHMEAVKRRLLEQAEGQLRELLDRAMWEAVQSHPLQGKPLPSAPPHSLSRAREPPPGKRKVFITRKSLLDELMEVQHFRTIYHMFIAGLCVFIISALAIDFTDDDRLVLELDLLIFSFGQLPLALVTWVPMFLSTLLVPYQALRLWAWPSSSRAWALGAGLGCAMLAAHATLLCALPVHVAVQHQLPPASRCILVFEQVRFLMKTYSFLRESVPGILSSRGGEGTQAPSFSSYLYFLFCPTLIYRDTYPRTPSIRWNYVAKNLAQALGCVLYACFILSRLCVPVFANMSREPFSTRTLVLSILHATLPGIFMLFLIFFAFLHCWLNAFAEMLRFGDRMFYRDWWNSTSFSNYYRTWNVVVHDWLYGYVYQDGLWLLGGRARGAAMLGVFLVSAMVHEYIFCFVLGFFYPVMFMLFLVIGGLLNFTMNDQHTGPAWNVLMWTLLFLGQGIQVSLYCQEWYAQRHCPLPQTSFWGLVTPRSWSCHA

Cc1cc(C)c(NC(=O)NCC2(c3ccccc3)CCCC2)c(C)c1
IC50 (O-acyltransferase): 3.3 µM

CC(C)c1cccc(C(C)C)c1NC(=O)NC(C)(C)Cc1ccccc1
IC50 (O-acyltransferase): 0.077 µM

CC(C)c1cccc(C(C)C)c1NC(=O)NCC1(c2ccc3ccccc3c2)CCCC1
IC50 (O-acyltransferase): 0.26 µM

CC(C)c1cccc(C(C)C)c1NC(=O)NCC(C)(C)c1ccccc1
IC50 (O-acyltransferase): 0.026 µM

Cc1cccc(C)c1NC(=O)NCC1(c2ccccc2)CCCC1
IC50 (O-acyltransferase): 0.19 µM

O=C(NCC1(c2ccccc2)CCCC1)Nc1c(Cl)cccc1Cl
IC50 (O-acyltransferase): 0.24 µM

CC(C)c1cccc(C(C)C)c1OC(=O)NCC1(c2ccccc2)CCCC1
IC50 (O-acyltransferase): 0.049 µM

O=C(NCC1(c2ccccc2)CCCCC1)Nc1ccccc1
IC50 (O-acyltransferase): 2.3 µM

CC(C)c1cccc(C(C)C)c1NC(=O)NCC1(c2cccnc2)CCCC1
IC50 (O-acyltransferase): 0.097 µM

CC(C)c1cccc(C(C)C)c1NC(=O)NCCC(c1ccccc1)c1ccccc1
IC50 (O-acyltransferase): 0.14 µM

O=C(NCC1(c2ccccc2)CCCC1)Nc1ccc(F)cc1F
IC50 (O-acyltransferase): 1.3 µM

Cc1cccc(C(C)C)c1NC(=O)NCC1(c2ccccc2)CCCCC1
IC50 (O-acyltransferase): 0.058 µM
Change (Rattus norvegicus): -56%

Cc1cccc(C(C)C)c1NC(=O)NCC1(c2ccccc2)CCCC1
IC50 (O-acyltransferase): 0.016 µM
Change (Rattus norvegicus): -65%

CC(C)c1cccc(C(C)C)c1NC(=O)NC1(c2ccccc2)CCCC1
IC50 (O-acyltransferase): 0.065 µM

CN(C)c1cccc(N(C)C)c1NC(=O)NCC1(c2ccccc2)CCCC1
IC50 (O-acyltransferase): 0.11 µM

O=C(NCC1(c2ccccc2)CCCCC1)Nc1ccc(I)cc1
IC50 (O-acyltransferase): 2.3 µM

Cc1ccc(C)c(NC(=O)NCC2(c3ccccc3)CCCCC2)c1
IC50 (O-acyltransferase): 0.47 µM

COc1cccc(NC(=O)NCC2(c3ccccc3)CCCCC2)c1
IC50 (O-acyltransferase): 2.5 µM

CC(C)c1cccc(C(C)C)c1NC(=O)NCC(c1ccccc1)C(C)(C)C (configuration not stated)
IC50 (O-acyltransferase): 0.16 µM

Cc1cccc(C)c1NC(=O)NCC1(c2ccccc2)CCCCC1
IC50 (O-acyltransferase): 0.12 µM
Change (Rattus norvegicus): -44%

CCc1cccc(C(C)C)c1NC(=O)NCC1(c2ccccc2)CCCC1
IC50 (O-acyltransferase): 0.025 µM
Change (Rattus norvegicus): -59%

CC(C)c1cccc(C(C)C)c1NC(=O)NCC1(c2ccccc2)CC1
IC50 (O-acyltransferase): 0.018 µM

CC(C)c1ccc(NC(=O)NCC2(c3ccccc3)CCCCC2)cc1
IC50 (O-acyltransferase): 1.5 µM

Cc1cccc(NC(=O)NCC2(c3ccccc3)CCCCC2)c1
IC50 (O-acyltransferase): 2.8 µM

Cc1ccc(NC(=O)NCC2(c3ccccc3)CCCCC2)c(C)c1
IC50 (O-acyltransferase): 5.5 µM

CC(C)c1cccc(C(C)C)c1NS(=O)(=O)NCC1(c2ccccc2)CCCC1
IC50 (O-acyltransferase): 0.18 µM

CCc1cccc(C(C)C)c1NC(=O)NCC1(c2ccccc2)CCCCC1
IC50 (O-acyltransferase): 0.02 µM
Change (Rattus norvegicus): -70%

CC(C)c1cccc(C(C)C)c1NC(=O)NCc1ccccc1
IC50 (O-acyltransferase): 0.36 µM

Cc1ccc(NC(=O)NCC2(c3ccccc3)CCCCC2)cc1
IC50 (O-acyltransferase): 4.5 µM

CC(C)c1cccc(C(C)C)c1NC(=O)NCC1(c2ccccc2)CCCCC1
IC50 (O-acyltransferase): 0.021 µM
Change (Rattus norvegicus): -73%

CC(C)c1cccc(C(C)C)c1NC(=O)NCC1(c2ccccc2)CCC1
IC50 (O-acyltransferase): 0.028 µM

CC(C)c1cccc(C(C)C)c1NC(=O)NCCCc1ccccc1
IC50 (O-acyltransferase): 0.191 µM

CCCC(CCC)(CNC(=O)Nc1c(C(C)C)cccc1C(C)C)c1ccccc1
IC50 (O-acyltransferase): 0.03 µM

CCCCCC(CCCCC)(CNC(=O)Nc1c(C(C)C)cccc1C(C)C)c1ccccc1
IC50 (O-acyltransferase): 0.026 µM

CCCCC(CCCC)(CNC(=O)Nc1c(C(C)C)cccc1C(C)C)c1ccccc1
IC50 (O-acyltransferase): 0.03 µM

O=C(NCC1(c2ccccc2)CCCCC1)Nc1cccc(Cl)c1Cl
IC50 (O-acyltransferase): 1.3 µM

COc1ccc(NC(=O)NCC2(c3ccccc3)CCCCC2)cc1
IC50 (O-acyltransferase): 4.9 µM

CC(C)c1cccc(C(C)C)c1NC(=O)NCC1(c2ccccc2)CCCC1
IC50 (O-acyltransferase): 0.017 µM
Change (Rattus norvegicus): -73%

CC(C)c1cccc(C(C)C)c1NC(=O)NCCc1ccc2ccccc2c1
IC50 (O-acyltransferase): 0.039 µM

CC(C)c1cccc(C(C)C)c1NC(=O)NCC1c2ccccc2-c2ccccc21
IC50 (O-acyltransferase): 0.027 µM

CC(C)c1cccc(C(C)C)c1NC(=O)NC1CCCc2ccccc21 (configuration not stated)
IC50 (O-acyltransferase): 0.85 µM

CCc1cccc(CC)c1NC(=O)NCC1(c2ccccc2)CCCCC1
IC50 (O-acyltransferase): 0.051 µM
Change (Rattus norvegicus): -60%

CCCCCCC(CCCCCC)(CNC(=O)Nc1c(C(C)C)cccc1C(C)C)c1ccccc1
IC50 (O-acyltransferase): 0.12 µM

CC(C)c1cccc(C(C)C)c1NC(=NC#N)NCC1(c2ccccc2)CCCC1
IC50 (O-acyltransferase): 10 µM

COc1ccccc1NC(=O)NCC1(c2ccccc2)CCCCC1
IC50 (O-acyltransferase): 0.27 µM

CC(C)c1cccc(C(C)C)c1NC(=O)NC(Cc1ccccc1)c1ccccc1 (configuration not stated)
IC50 (O-acyltransferase): 0.031 µM

Cc1ccccc1NC(=O)NCC1(c2ccccc2)CCCCC1
IC50 (O-acyltransferase): 0.64 µM

COc1cc(OC)c(NC(=O)NCC2(c3ccccc3)CCCC2)c(OC)c1
IC50 (O-acyltransferase): 1.4 µM

CC(C)c1cccc(C(C)C)c1NC(=S)NCC1(c2ccccc2)CCCC1
IC50 (O-acyltransferase): 2.33 µM

CC(C)c1cccc(C(C)C)c1NC(=O)NC(=O)C1(c2ccccc2)CCCC1
IC50 (O-acyltransferase): 0.16 µM

CCOC(=O)c1ccc(NC(=O)NCC2(c3ccccc3)CCCCC2)cc1
IC50 (O-acyltransferase): 6.1 µM

CC(C)c1cccc(C(C)C)c1N=C(N)NCC1(c2ccccc2)CCCC1
IC50 (O-acyltransferase): 12 µM

O=C(NCC1(c2ccccc2)CCCCC1)Nc1ccc(Cl)c(Cl)c1
IC50 (O-acyltransferase): 3.8 µM

CCc1cccc(CC)c1NC(=O)NCC1(c2ccccc2)CCCC1
IC50 (O-acyltransferase): 0.056 µM
Change (Rattus norvegicus): -63%

Cc1cccc(C(C)(C)C)c1NC(=O)NCC1(c2ccccc2)CCCCC1
IC50 (O-acyltransferase): 0.054 µM
Change (Rattus norvegicus): -51%

O=C(NCC1(c2ccccc2)CCCCC1)Nc1ccccc1C(F)(F)F
IC50 (O-acyltransferase): 0.2 µM

CCOC(=O)c1ccccc1NC(=O)NCC1(c2ccccc2)CCCCC1
IC50 (O-acyltransferase): 4.2 µM

O=C(NCC1(c2ccccc2)CCCCC1)Nc1cc(Cl)ccc1Cl
IC50 (O-acyltransferase): 2.7 µM

O=C(NCC1(c2ccccc2)CCCCC1)Nc1ccc(Cl)cc1
IC50 (O-acyltransferase): 2.2 µM

Cc1cccc(C(C)(C)C)c1NC(=O)NCC1(c2ccccc2)CCCC1
IC50 (O-acyltransferase): 0.018 µM
Change (Rattus norvegicus): -61%

CC(C)c1ccccc1NC(=O)NCC1(c2ccccc2)CCCCC1
IC50 (O-acyltransferase): 0.39 µM

CCC(CC)(CNC(=O)Nc1c(C(C)C)cccc1C(C)C)c1ccccc1
IC50 (O-acyltransferase): 0.017 µM

O=C(NCC1(c2ccccc2)CCCC1)Nc1c(F)cc(F)cc1F
IC50 (O-acyltransferase): 0.87 µM

CC(C)c1cccc(C(C)C)c1NC(=O)NCC1(c2ccsc2)CCCC1
IC50 (O-acyltransferase): 0.018 µM

CC(C)c1cccc(C(C)C)c1NC(=O)NCC1(c2cccs2)CCCC1
IC50 (O-acyltransferase): 0.012 µM

CC(C)c1cccc(C(C)C)c1NC(=O)NC1CC1c1ccccc1 (configuration not stated)
IC50 (O-acyltransferase): 2 µM

CC(C)c1cccc(C(C)C)c1NC(=O)NCC1(c2cccc3ccccc23)CCCC1
IC50 (O-acyltransferase): 0.034 µM

O=C(NCC1(c2ccccc2)CCCC1)Nc1c(Cl)cc(Cl)cc1Cl
IC50 (O-acyltransferase): 0.96 µM

CC(C)c1cccc(C(C)C)c1NC(=O)NCCc1ccccc1
IC50 (O-acyltransferase): 0.088 µM

CC(C)c1cccc(C(C)C)c1NC(=O)NCCc1cccc2ccccc12
IC50 (O-acyltransferase): 0.041 µM

CC(C)c1cccc(C(C)C)c1NC(=O)Nc1ccccc1
IC50 (O-acyltransferase): 0.91 µM
